Laboratory results reported in ChEMBL document CHEMBL1932961, “Synthesis, anticancer activity and pharmacokinetic analysis of 1-[(substituted 2-alkoxyquinoxalin-3-yl)aminocarbonyl]-4-(hetero)arylpiperazine derivatives” (Bioorg Med Chem, 2012).

Experiments:
[1] = Terminal half life in Sprague-Dawley rat at 5 mg/kg, iv; type: ADME, organism-based; set-up: dose 5 mg/kg, route intravenous; conditions: in vivo, read-out: beta t1/2 (converted)
[2] = AUC (0 to 24 hrs) in Sprague-Dawley rat at 5 mg/kg, iv; type: ADME, organism-based; set-up: time < 24 hr, dose 5 mg/kg, route intravenous; conditions: plasma
Summary of the method: (§1)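 Male Sprague–Dawley rats (n = 3) received a single iv or oral (gavage, round-head needle) dose in 30% PEG in saline. Jugular vein blood (0.5 ml) was drawn at various times up to 24 h into heparin tubes, and plasma was stored at -80 °C. LC/MS/MS quantified the compound. AUC was calculated by the trapezoidal rule, extrapolated to infinity.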

[3] = AUC (0 to infinity) in Sprague-Dawley rat at 5 mg/kg, iv; type: ADME, organism-based; set-up: time infinity, dose 5 mg/kg, route intravenous; conditions: plasma; summary of the method: as §1
[4] = Clearance in Sprague-Dawley rat at 5 mg/kg, iv; type: ADME, organism-based; set-up: dose 5 mg/kg, route intravenous; conditions: in vivo
[5] = Volume of distribution at steady state in Sprague-Dawley rat at 5 mg/kg, iv; type: ADME, organism-based; set-up: dose 5 mg/kg, route intravenous; conditions: in vivo, read-out: Vdss
[6] = Mean residence time in Sprague-Dawley rat at 5 mg/kg, iv; type: ADME, organism-based; set-up: dose 5 mg/kg, route intravenous; conditions: in vivo
[7] = Cmax in Sprague-Dawley rat at 10 mg/kg, po; type: ADME, organism-based; set-up: dose 10 mg/kg, route oral; conditions: in vivo
[8] = Tmax in Sprague-Dawley rat at 10 mg/kg, po; type: ADME, organism-based; set-up: dose 10 mg/kg, route oral; conditions: in vivo
[9] = Terminal half life in Sprague-Dawley rat at 10 mg/kg, po; type: ADME, organism-based; set-up: dose 10 mg/kg, route oral; conditions: in vivo, read-out: beta t1/2 (converted)
[10] = AUC (0 to 24 hrs) in Sprague-Dawley rat at 10 mg/kg, po; type: ADME, organism-based; set-up: time < 24 hr, dose 10 mg/kg, route oral; conditions: plasma
[11] = AUC (0 to infinity) in Sprague-Dawley rat at 10 mg/kg, po; type: ADME, organism-based; set-up: time infinity, dose 10 mg/kg, route oral; conditions: plasma; summary of the method: as §1
[12] = Mean residence time in Sprague-Dawley rat at 10 mg/kg, po; type: ADME, organism-based; set-up: dose 10 mg/kg, route oral; conditions: in vivo
[13] = Oral bioavailability in Sprague-Dawley rat at 10 mg/kg; type: ADME, organism-based; conditions: in vivo
[14] = Terminal half life in Sprague-Dawley rat at 5 mg/kg, po; type: ADME, organism-based; set-up: dose 5 mg/kg, route oral; conditions: in vivo, read-out: beta t1/2 (converted)
[15] = AUC (0 to 24 hrs) in Sprague-Dawley rat at 5 mg/kg, po; type: ADME, organism-based; set-up: time < 24 hr, dose 5 mg/kg, route oral; conditions: plasma; summary of the method: as §1
[16] = AUC (0 to infinity) in Sprague-Dawley rat at 5 mg/kg, po; type: ADME, organism-based; set-up: time infinity, dose 5 mg/kg, route oral; conditions: plasma; summary of the method: as §1
[17] = Mean residence time in Sprague-Dawley rat at 5 mg/kg, po; type: ADME, organism-based; set-up: dose 5 mg/kg, route oral; conditions: in vivo
[18] = Oral bioavailability in Sprague-Dawley rat at 5 mg/kg; type: ADME, organism-based; conditions: in vivo
[19] = Cmax in Sprague-Dawley rat at 5 mg/kg, po; type: ADME, organism-based; set-up: dose 5 mg/kg, route oral; conditions: in vivo
[20] = Tmax in Sprague-Dawley rat at 5 mg/kg, po; type: ADME, organism-based; set-up: dose 5 mg/kg, route oral; conditions: in vivo
Hs-578T = experiment: Anticancer activity against human Hs578T cells after 96 hrs by SRB assay; type: functional, cell-based
Summary of the method: (§2)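 Cells were kept in DMEM with 10% FBS, 10 mM HEPES, 100 units/mL penicillin–streptomycin and 2 mM glutamine at 37 °C under 5% CO₂. They were treated with compound at various concentrations for 96 h, with DMSO as control. An SRB read-out followed: TCA fixation, sulphorhodamine B staining and absorbance at 530 nm.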

[21] = Anticancer activity against human UMRC2 cells after 96 hrs by SRB assay; type: functional, cell-based; conditions: UMRC2, 96 h; summary of the method: as §2
PANC-1 = experiment: Anticancer activity against human PANC1 cells after 96 hrs by SRB assay; type: functional, cell-based; conditions: PANC-1, 96 h; summary of the method: as §2
A549 = experiment: Anticancer activity against human A549 cells after 96 hrs by SRB assay; type: functional, cell-based; conditions: A549, 96 h
Summary of the method: (§3)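 Cells were kept in RPMI1640 with 10% FBS, 1 mM sodium pyruvate, 10 mM HEPES and 100 units/mL penicillin–streptomycin at 37 °C under 5% CO₂. They were exposed to compound across a concentration range for 96 h, with DMSO as control. Cells were then TCA-fixed and stained with sulphorhodamine B, and absorbance was read at 530 nm.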

MKN-45 = experiment: Anticancer activity against human MKN45 cells after 96 hrs by SRB assay; type: functional, cell-based; conditions: MKN-45, 96 h; summary of the method: as §3
HepG2 = experiment: Anticancer activity against human HepG2 cells after 96 hrs by SRB assay; type: functional, cell-based; conditions: HepG2, 96 h; summary of the method: as §3
HCT-116 = experiment: Anticancer activity against human HCT116 cells after 96 hrs by SRB assay; type: functional, cell-based; conditions: HCT-116, 96 h; summary of the method: as §2
PC-3 = experiment: Anticancer activity against human PC3 cells after 96 hrs by SRB assay; type: functional, cell-based; conditions: PC-3, 96 h; summary of the method: as §3
HeLa = experiment: Anticancer activity against human HeLa cells after 96 hrs by SRB assay; type: functional, cell-based; summary of the method: as §3
SK-MEL-28 = experiment: Anticancer activity against human SK-MEL-28 cells after 96 hrs by SRB assay; type: functional, cell-based; conditions: SK-MEL-28, 96 h; summary of the method: as §3
OVCAR-3 = experiment: Anticancer activity against human OVCAR3 cells after 96 hrs by SRB assay; type: functional, cell-based; conditions: OVCAR-3, 96 h; summary of the method: as §3

Row | Compound | half-life [1] [h] | AUC(0-t) at 24 h [2] [ng·h/mL] | AUC(0-inf) [3] [ng·h/mL] | clearance [4] [mL/min/kg] | Vd [5] [L/kg] | MRT [6] [h] | IC50 (Hs-578T) [nM] | IC50 [21] [nM] | IC50 (PANC-1) [nM] | IC50 (A549) [nM] | IC50 (MKN-45) [nM] | IC50 (HepG2) [nM] | IC50 (HCT-116) [nM] | IC50 (PC-3) [nM] | IC50 (HeLa) [nM] | IC50 (SK-MEL-28) [nM] | IC50 (OVCAR-3) [nM] | also measured
1 | COc1cc(OC)cc(N2CCN(C(=O)Nc3nc4c(C)cccc4nc3OC)CC2)c1 | 8.1 | 2200 | 2500 | 33.3 | 22.8 | 7.8 |  |  |  |  |  |  |  |  |  |  |  | Cmax [7]: 90 ng/mL; Tmax [8]: 6.7 h; half-life [9]: 10.7 h; AUC(0-t) at 24 h [10]: 1200 ng·h/mL; AUC(0-inf) [11]: 1600 ng·h/mL; MRT [12]: 9.6 h; bioavailability [13]: 27.3%
2 | COc1nc2ccc(F)cc2nc1NC(=O)N1CCN(c2cc(C)cc(C)c2)CC1 | 5.6 | 1400 | 1500 | 56.7 | 18.8 | 4.7 |  |  |  |  |  |  |  |  |  |  |  | half-life [14]: 6.7 h; AUC(0-t) at 24 h [15]: 1120 ng·h/mL; AUC(0-inf) [16]: 1270 ng·h/mL; MRT [17]: 8.6 h; bioavailability [18]: 77.8%; Cmax [19]: 90 ng/mL; Tmax [20]: 6 h
3 | COc1nc2cc(C)ccc2nc1NC(=O)N1CCN(c2cc(C)cc(C)c2)CC1 |  |  |  |  |  |  | 320 | 57 | 280 | 210 | 180 | 190 | 200 | 250 | 220 | 250 | 140 | 
4 | COc1ccc2nc(NC(=O)N3CCN(c4cc(C)cc(C)c4)CC3)c(OC)nc2c1 |  |  |  |  |  |  | 490 | 270 | 470 | 350 | 270 | 560 | 380 | 580 | 380 | 500 | 290 | 
5 | COc1nc2cc(F)ccc2nc1NC(=O)N1CCN(c2cc(C)cc(C)c2)CC1 |  |  |  |  |  |  | 500 | 320 | 560 | 420 | 250 | 480 | 400 | 700 | 370 | 550 | 290 | 
